Reference: ChEMBL document CHEMBL1156470, “Inhibition of the activation of multiple serine proteases with a cathepsin C inhibitor requires sustained exposure to prevent pro-enzyme processing” (J Biol Chem, 2007)
Calls of active or inactive are those of the source. The rule behind the calls is not given here. Non-standard residues stand in square brackets, D forms with d. Residues, ends and D or L forms follow the SMILES beside them. *: point of attachment. Phe(4-I) = N[C@@H](Cc1ccc(I)cc1)C(=O)O; CHN2 = [N-]=[N+]=C*

Assays:
Dipeptidyl peptidase 1 [1] = target: T1, Dipeptidyl peptidase 1 (Homo sapiens, UniProt P53634); experiment: Inhibition of human recombinant cathepsin C after 10 mins
T1 sequence (P53634 25-134 limits assumed): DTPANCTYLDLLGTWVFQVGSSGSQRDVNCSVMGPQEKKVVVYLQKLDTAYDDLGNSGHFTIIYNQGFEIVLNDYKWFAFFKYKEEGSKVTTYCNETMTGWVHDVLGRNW
T1 sequence (P53634 231-394 limits assumed): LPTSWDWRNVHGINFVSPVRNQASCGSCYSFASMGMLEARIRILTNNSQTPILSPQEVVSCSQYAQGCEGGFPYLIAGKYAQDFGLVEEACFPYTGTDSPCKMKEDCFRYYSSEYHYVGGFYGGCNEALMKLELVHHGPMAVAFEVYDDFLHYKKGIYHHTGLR
T1 sequence (P53634 395-463 limits assumed): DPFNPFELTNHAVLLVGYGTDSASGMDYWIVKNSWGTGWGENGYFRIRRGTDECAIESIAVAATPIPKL
Outline: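 Recombinant human cathepsin C at 1 nM in 25 mM MES pH 6.0, 50 mM NaCl, 5 mM DTT, with 50 μM Gly-Arg-AMC (twice Km). Enzyme preincubated with inhibitor 10 min, then substrate added, at room temperature. Fluorogenic AMC release.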

Cathepsin B = Cathepsin B (Homo sapiens, UniProt P07858); experiment: Inhibition of human recombinant cathepsin B after 10 mins
Procathepsin L = Procathepsin L (Homo sapiens, UniProt P07711); experiment: Inhibition of human recombinant cathepsin L after 10 mins
Sequence of Procathepsin L (P07711 whole entry): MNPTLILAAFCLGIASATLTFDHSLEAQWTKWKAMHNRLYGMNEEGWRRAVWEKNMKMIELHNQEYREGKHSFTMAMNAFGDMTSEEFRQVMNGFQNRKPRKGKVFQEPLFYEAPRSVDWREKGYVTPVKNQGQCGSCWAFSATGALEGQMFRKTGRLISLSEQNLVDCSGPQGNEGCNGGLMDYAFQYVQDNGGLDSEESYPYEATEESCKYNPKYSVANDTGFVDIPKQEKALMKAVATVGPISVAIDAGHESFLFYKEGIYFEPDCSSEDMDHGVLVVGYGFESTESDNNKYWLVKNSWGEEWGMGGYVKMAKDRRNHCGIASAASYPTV

Pro-cathepsin H = target: T2, Pro-cathepsin H (Homo sapiens, UniProt P09668); experiment: Inhibition of human recombinant cathepsin H after 10 mins
T2 sequence (P09668 whole entry): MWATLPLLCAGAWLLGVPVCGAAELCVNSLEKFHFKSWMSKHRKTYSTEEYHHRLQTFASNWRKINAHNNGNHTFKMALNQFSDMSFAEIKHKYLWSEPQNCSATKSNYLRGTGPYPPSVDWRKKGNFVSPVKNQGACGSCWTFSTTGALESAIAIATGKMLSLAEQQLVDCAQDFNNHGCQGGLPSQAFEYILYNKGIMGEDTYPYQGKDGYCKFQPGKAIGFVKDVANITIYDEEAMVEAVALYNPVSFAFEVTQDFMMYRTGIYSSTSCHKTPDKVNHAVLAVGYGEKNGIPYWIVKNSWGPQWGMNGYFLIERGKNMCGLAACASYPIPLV

Cathepsin G [2] = target: T3, Cathepsin G (Homo sapiens, UniProt P08311); experiment: Blockade of cathepsin G processing in human U937 cells by densitometry; type: cell-based, U-937
T3 sequence (P08311 whole entry): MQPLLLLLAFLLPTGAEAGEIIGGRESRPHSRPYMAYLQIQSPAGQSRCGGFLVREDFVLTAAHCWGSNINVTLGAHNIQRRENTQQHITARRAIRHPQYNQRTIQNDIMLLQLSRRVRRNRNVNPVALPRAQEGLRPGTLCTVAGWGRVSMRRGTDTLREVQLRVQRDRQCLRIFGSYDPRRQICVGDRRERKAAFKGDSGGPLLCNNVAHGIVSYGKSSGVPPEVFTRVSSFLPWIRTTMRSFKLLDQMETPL
Outline: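 U937 cells washed, plated at 2×10^6 cells/ml in methionine/glutamine-free RPMI, inhibitor or 0.5% Me₂SO added during 30 min starvation, pulsed with [³⁵S]methionine (10 μCi/ml) 30 min, re-seeded in complete medium with inhibitor and chased 3 h. Lysates bound to aprotinin-agarose 1 h at room temperature, SDS-PAGE and fluorography. CG band quantitated by densitometry as % inhibition vs vehicle.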

Neutrophil elastase [3] = target: T4, Neutrophil elastase (Mus musculus, UniProt Q3UP87); experiment: Inhibition of neutrophil elastase activation in beta-estradiol differentiated mouse EcoM-G cells after 24 hrs; type: cell-based
T4 sequence (Q3UP87 whole entry): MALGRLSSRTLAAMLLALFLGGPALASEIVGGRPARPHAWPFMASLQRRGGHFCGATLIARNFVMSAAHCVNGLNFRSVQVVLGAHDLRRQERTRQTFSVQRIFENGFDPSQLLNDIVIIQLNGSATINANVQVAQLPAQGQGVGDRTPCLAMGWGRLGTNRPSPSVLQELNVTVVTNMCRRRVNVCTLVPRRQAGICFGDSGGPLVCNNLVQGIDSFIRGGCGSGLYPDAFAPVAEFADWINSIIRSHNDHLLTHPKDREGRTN
Outline: (§1)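 EcoM-G cells (cultures <3 months old) washed and seeded at 0.5×10^6 cells/ml without β-estradiol. After 24 h, compound added in Me₂SO (final 0.5%), then cells differentiated a further 24 h, harvested and lysed. NE assayed with 400 μM MeOSuc-AAPV-AMC, CG with 1 mM Suc-AAPF-pNA (405 nm, 5 min), Pr-3 with 10 μM internally quenched substrate (ex 328/em 393 nm), all from the same lysates. IC50 from four-parameter Hill fit.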

Cathepsin G [4] = target: T5, Cathepsin G (Mus musculus, UniProt P28293); experiment: Inhibition of cathepsin G activation in beta-estradiol differentiated mouse EcoM-G cells after 24 hrs; type: cell-based; outline: as §1
T5 sequence (P28293 whole entry): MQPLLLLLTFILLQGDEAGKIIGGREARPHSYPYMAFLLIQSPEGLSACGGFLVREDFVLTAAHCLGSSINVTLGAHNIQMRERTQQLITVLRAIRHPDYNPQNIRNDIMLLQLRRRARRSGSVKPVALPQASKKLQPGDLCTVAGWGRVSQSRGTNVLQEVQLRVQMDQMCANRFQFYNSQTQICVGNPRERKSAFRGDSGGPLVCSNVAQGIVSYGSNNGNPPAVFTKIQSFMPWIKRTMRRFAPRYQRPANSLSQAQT

Myeloblastin [5] = target: T6, Myeloblastin (Mus musculus, UniProt Q61096); experiment: Inhibition of proteinase-3 activation in beta-estradiol differentiated mouse EcoM-G cells after 24 hrs; type: cell-based; outline: as §1
T6 sequence (Q61096 whole entry): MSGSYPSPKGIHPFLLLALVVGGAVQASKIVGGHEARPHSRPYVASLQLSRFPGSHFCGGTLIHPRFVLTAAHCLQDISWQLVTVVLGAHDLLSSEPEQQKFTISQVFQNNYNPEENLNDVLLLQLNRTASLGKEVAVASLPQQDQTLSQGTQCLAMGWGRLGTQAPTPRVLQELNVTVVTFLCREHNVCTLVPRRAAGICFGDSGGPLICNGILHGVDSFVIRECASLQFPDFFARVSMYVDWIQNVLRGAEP

Cathepsin S = Cathepsin S (Homo sapiens, UniProt P25774); experiment: Inhibition of human recombinant cathepsin S after 10 mins
Sequence of Cathepsin S (P25774 whole entry): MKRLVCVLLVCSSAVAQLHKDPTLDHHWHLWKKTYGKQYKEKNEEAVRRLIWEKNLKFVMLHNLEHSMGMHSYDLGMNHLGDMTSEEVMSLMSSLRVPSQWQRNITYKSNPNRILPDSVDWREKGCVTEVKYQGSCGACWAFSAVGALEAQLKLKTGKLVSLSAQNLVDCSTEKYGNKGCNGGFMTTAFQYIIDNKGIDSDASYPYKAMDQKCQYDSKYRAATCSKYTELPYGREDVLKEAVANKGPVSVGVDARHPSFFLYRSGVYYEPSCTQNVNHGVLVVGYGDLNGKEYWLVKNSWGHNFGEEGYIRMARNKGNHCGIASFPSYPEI

Cathepsin G [6] = target: T3, Cathepsin G; experiment: Inhibition of cathepsin G in human U937 cells; type: cell-based, U-937
Neutrophil elastase [7] = target: T7, Neutrophil elastase (Homo sapiens, UniProt P08246); experiment: Blockade of neutrophil elastase processing in human U937 cells after 7 days by fluorogenic substrate cleavage assay; type: cell-based, U-937
T7 sequence (P08246 whole entry): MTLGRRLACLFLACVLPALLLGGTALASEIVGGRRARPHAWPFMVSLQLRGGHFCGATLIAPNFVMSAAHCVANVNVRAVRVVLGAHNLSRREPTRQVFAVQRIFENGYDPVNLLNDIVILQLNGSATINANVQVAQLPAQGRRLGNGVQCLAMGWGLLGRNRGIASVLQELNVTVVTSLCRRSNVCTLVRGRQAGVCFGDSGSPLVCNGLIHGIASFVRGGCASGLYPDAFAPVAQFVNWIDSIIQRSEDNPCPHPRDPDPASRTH
Outline: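 U937 seeded at 1×10^5 cells/ml with vehicle or inhibitor, passaged and diluted 10-fold into fresh medium with compound on days 3 and 5, harvested day 7. Cells washed and lysed in 20 mM Tris pH 7.5, 100 mM NaCl, 0.2% NP-40. NE rate measured with 400 μM MeOSuc-AAPV-AMC (ex 370/em 450 nm, 10 min). % inhibition vs vehicle, four wells per point.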

[8] = target: Neutrophil elastase (Mus musculus) (UniProt Q3UP87); experiment: Inhibition of neutrophil elastase in mouse EcoM-G cells
Dipeptidyl peptidase 1 [9] = target: T1, Dipeptidyl peptidase 1; experiment: Inhibition of cathepsin C in human U937 cells at 1 uM after 24 hrs; type: cell-based; conditions: U-937
Outline: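 U937 at 0.4×10^6 cells/ml exposed 24 h to compound (final Me₂SO 0.5%), washed, lysed in 25 mM MES pH 6.0, 50 mM NaCl, 5 mM DTT, 0.2% NP-40. Protein-normalised lysate diluted 1:10 and assayed with 50 μM Gly-Arg-AMC (twice Km) at room temperature. Residual cathepsin C activity.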

U-937 [10] = experiment: Cytotoxicity against human U937 cells at 1 uM after 72 hrs annexin-V propidium iodide method; type: functional
Outline: (§2)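 U937 plated at 0.4×10^6 cells/ml, compound in Me₂SO (final 0.5%). Cells harvested and re-seeded every 24 h in medium with freshly added inhibitor, for 72 h. Viability by annexin V-FITC/propidium iodide two-colour flow cytometry; cells negative for both stains counted viable.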

[11] = target: T8, Cathepsin G (Homo sapiens) (UniProt P08311); experiment: Inhibition of human U937 cellular [35S]methionine-labeled cathepsin G binding to aprotinin by aprotinin-agarose silver-stained SDS-PAGE method; type: cell-based; conditions: U-937, in the assay text read “SDS-PAGE fluorography” for “silver-stained SDS-PAGE”
T8 sequence (whole entry): T3 sequence (P08311 whole entry)

U-937 [12] = experiment: Cytotoxicity against human U937 cells at 30 uM after 72 hrs annexin-V propidium iodide method; type: functional; outline: as §2
Myeloblastin [13] = target: T9, Myeloblastin (Homo sapiens, UniProt P24158); experiment: Inhibition of proteinase-3 in human U937 cells; type: cell-based, U-937
T9 sequence (P24158 whole entry): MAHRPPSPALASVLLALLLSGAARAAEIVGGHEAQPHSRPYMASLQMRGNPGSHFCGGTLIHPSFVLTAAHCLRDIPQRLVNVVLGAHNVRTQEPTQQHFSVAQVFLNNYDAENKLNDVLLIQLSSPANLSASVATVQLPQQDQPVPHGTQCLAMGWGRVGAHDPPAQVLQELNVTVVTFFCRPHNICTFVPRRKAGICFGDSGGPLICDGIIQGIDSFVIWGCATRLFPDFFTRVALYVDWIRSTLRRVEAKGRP

SMILES | IC50 (Dipeptidyl peptidase 1 [1]) [nM] | IC50 (Cathepsin B) [nM] | IC50 (Procathepsin L) [nM] | IC50 (Pro-cathepsin H) [nM] | IC50 (Cathepsin G [2]) [nM] | IC50 (Neutrophil elastase [3]) [nM] | IC50 (Cathepsin G [4]) [nM] | IC50 (Myeloblastin [5]) [nM] | IC50 (Cathepsin S) [nM] | further results
N#[N+][CH-]C(=O)[C@H](Cc1ccccc1)NC(=O)CN | 51 | > 30000 | 25500 | 29000 |  |  |  |  |  | 
CCOC(=O)[C@H]1O[C@@H]1C(=O)N[C@@H](CC(C)C)C(=O)NCCC(C)C [ALOXISTATIN] |  |  |  |  | 1100 | > 10000 | > 10000 | > 10000 |  | 
N#C[C@@]1(NC(=O)C(N)Cc2sccc2F)C[C@@H]1c1ccccc1 (some centres undefined) |  | > 50000 | 15500 | > 50000 | 90 | 150 | 690 | 150 | 33400 | IC50 (Cathepsin G [6]): > 10000 nM; IC50 (Neutrophil elastase [7]): 170 nM; IC50 [8]: > 10000 nM
CC(C)C[C@@H](NC(=O)N1CCOCC1)C(=O)N[C@@H](/C=C/S(=O)(=O)c1ccccc1)CCc1ccccc1 | > 10000 | 1360 |  |  |  | 25500 | 39800 | 21200 | 1 | 
CC(C)C[C@H](NC(=O)[C@H]1O[C@@H]1C(=O)O)C(=O)NCCCCN=C(N)N [E-64] | 770 | 10 | 13 | 190 |  |  |  |  | 7 | 
C[C@H](N)C(=O)N[C@@H](Cc1ccc(I)cc1)C(=O)C=[N+]=[N-] |  |  |  |  |  |  |  |  |  | inhibition (Dipeptidyl peptidase 1 [9]): 99.6%; Activity (U-937 [10]): 32%; Activity [11]: Active
CCC[C@@H](NC(=O)N1C(=O)C(CC)(CC)[C@@H]1Oc1ccc(C(=O)N2CCN(C)CC2)cc1)c1ccc2c(c1)OCO2 |  |  |  |  |  |  |  |  |  | Activity [11]: inactive
N#C[C@]1(NC(=O)[C@@H](N)Cc2ccccc2F)C[C@H]1c1ccccc1 | > 220 | > 3000 | 560 |  | 1200 | 5490 | 17600 | 4550 | 1600 | IC50 (Neutrophil elastase [7]): 1900 nM
N#C[C@]1(NC(=O)C(N)Cc2cccs2)C[C@H]1c1ccccc1.O=C(O)C(F)(F)F (single isomer, unassigned) | > 30000 | > 50000 | > 50000 | > 50000 | > 50000 | > 50000 | > 50000 | > 50000 | > 50000 | Activity (U-937 [12]): 98%; IC50 (Neutrophil elastase [7]): > 30000 nM
[N-]=[N+]=CC(=O)[C@H](Cc1ccccc1)NC(=O)CN (H-Gly-Phe-CHN2) |  |  |  |  |  |  |  |  |  | inhibition (Dipeptidyl peptidase 1 [9]): 100%; Activity (U-937 [10]): 32%
N#C[C@]1(NC(=O)C(N)Cc2cncs2)C[C@H]1c1ccccc1 (some centres undefined) | 790 |  |  |  |  | 7930 | > 50000 |  |  | 
[N-]=[N+]=CC(=O)[C@H](Cc1ccc(I)cc1)NC(=O)CN (H-Gly-[Phe(4-I)]-CHN2) | 1 | 2940 | 29500 | 9800 |  |  |  |  | > 50000 | IC50 (Cathepsin G [6]): > 50000 nM; IC50 (Myeloblastin [13]): > 50000 nM; IC50 [8]: > 50000 nM
Cc1cc(C)cc(CC(NC(=O)C(c2ccccc2)c2ccccc2)C(=O)NCC#N)c1 (centres undefined) |  | 40 | 90 |  |  | > 50000 | > 50000 |  | 470 | 
CS(=O)(=O)C[C@H](N[C@@H](c1ccc(Br)cc1)C(F)(F)F)C(=O)NC1(C#N)CC1 | > 10000 | 280 | 430 | > 50000 | > 50000 | > 50000 | > 50000 |  | 10 | 
CCC[C@H](NC(=O)C(CC(C)C)NC(=O)c1ccc(-c2ccc(I)cc2)cc1)C(=O)[CH-][N+]#N (some centres undefined) | 450 | 65 | 10 |  |  |  |  |  | 9 | 
